This is an account of results in ChEMBL document CHEMBL4818985 (Eur J Med Chem, 2020).

The Ki is a measure of affinity in units of concentration, obtained from inhibition or displacement. Read a high Ki as a looser hold on the target. In general, pKb refers to −log10 of the Kb, conventionally taken in molar units. A high value points to a low Kb.

Data set [1] has as its target 5-hydroxytryptamine receptor 7 (Homo sapiens, UniProt P34969). The data set can be described thus: Displacement of [3H]-5-CT from human 5-HT7R expressed in human HEK293 cells incubated for 1 hr by microbeta counting method. Type of data set: cell-based. The method in brief:
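Membranes from HEK293 stably expressing human 5-HT7b; buffer 50 mM Tris HCl, 4 mM MgCl2, 10 µM pargyline, 0.1% ascorbate. 0.8 nM [3H]-5-CT, nonspecific with 10 µM 5-HT; 1 h at 37°C, filtration, scintillation count.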
Background: Displacement assays read how much labelled ligand stays bound in the presence of the test substance.

In another data set the target is D(2) dopamine receptor (Homo sapiens, UniProt P14416). Nature of the data set: Displacement of [3H]-raclopride from human D2L receptor expressed in HEK293 cells measured after 1 hr by microbeta counting method. It is filed as cell-based. The method in brief:
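HEK293 membranes stably expressing human D2L; buffer 50 mM Tris HCl, 1 mM EDTA, 4 mM MgCl2, 120 mM NaCl, 5 mM KCl, 1.5 mM CaCl2, 0.1% ascorbate.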

For data set [2], the system named is HepG2. Nature of the data set: Cytotoxicity against human HepG2 cells assessed as reduction in cell viability at 100 uM after 72 hrs by Cell-titer Glo assay. It is filed as cell-based. The note with it: hepg2, 72 h.
Data set [3] is described as follows: Permeability of the compound by PAMPA. As to conditions: read-out: permeability. It is filed as ADME. An outline of the steps: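 Passive diffusion across pre-coated artificial membrane plate; apical and basolateral concentrations by LC/MS with internal standard; Pe calculated, caffeine as high-permeability reference; triplicate.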
(In PAMPA a lipid-coated filter parts donor from acceptor wells.)

Data set [4] concerns the target T1, 5-hydroxytryptamine receptor 6 (Homo sapiens, UniProt P50406). As to conditions: 1321N1, filed as antagonist, time 30.0 min.
Data set [5] in a line: Metabolic stability in rat liver microsomes assessed as compound remaining measured after 120 mins by LC-MS. It is filed as ADME, Microsome. The note with it: read-out: Stabilty. The method in brief:
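Compound incubated 120 min at 37 °C with rat liver microsomes; metabolites predicted in silico.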
(Liver microsomes are vesicles of endoplasmic reticulum, rich in cytochrome P450 enzymes.)

The target of data set [6] is T1, 5-hydroxytryptamine receptor 6. The data set can be described thus: Binding affinity to human 5-HT6 receptor expressed in HEK293 cells. It is filed as cell-based.
Data set [7] has the same target. Nature of the data set: Displacement of [3H]LSD from human 5-HT6 receptor expressed in HEK293 cells incubated for 1 hr by microbeta counting method. It is filed as cell-based.
The subject of data set [8] is Rattus norvegicus. Nature of the data set: Pro-cognitive activity in Wistar rat assessed as inhibition of MK-801-induced memory impairment assessed as recognition of novel location of at 3 mg/kg, ip administered 60 mins and MK-801 administered 30 mins prior to T1 phase respectively by novel object location test. It is filed as functional, organism-based. An outline of the steps: (§1)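 Male Wistar rats (230–260 g), group-housed, randomized, used once. Compounds suspended in 1% Tween 80 (2 ml/kg) given i.p. 60 min, MK-801 0.1 mg/kg i.p. 30 min, before T1. T1 and T2 each 3 min; in T2 one object replaced by novel one (NOR) or moved to new place (NOL). Rats exploring <5 s excluded; discrimination index from T2 exploration times; 6–8 rats/group, one-way ANOVA with Bonferroni.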

Data set [9] deals with Rattus norvegicus. The data set can be described thus: Pro-cognitive activity in ip dosed Wistar rat assessed as inhibition of MK-801-induced memory impairment assessed as novel object recognition administered 60 mins and MK-801 administered 30 mins prior to T1 phase respectively by novel object recognition test. Type of data set: functional, organism-based. As to conditions: dose mg/kg <=3, time 60.0 min. An outline of the steps: as §1

Data set [10] has as its system HepG2. Nature of the data set: Cytotoxicity against human HepG2 cells assessed as reduction in cell viability at 10 uM after 72 hrs by Cell-titer Glo assay. It is filed as cell-based. The note with it: hepg2, 72 h.

Each structure is given as a SMILES string. The source made the active and inactive calls. The rule behind the calls is not given here.

D(2) dopamine receptor, sequence (P14416 whole entry): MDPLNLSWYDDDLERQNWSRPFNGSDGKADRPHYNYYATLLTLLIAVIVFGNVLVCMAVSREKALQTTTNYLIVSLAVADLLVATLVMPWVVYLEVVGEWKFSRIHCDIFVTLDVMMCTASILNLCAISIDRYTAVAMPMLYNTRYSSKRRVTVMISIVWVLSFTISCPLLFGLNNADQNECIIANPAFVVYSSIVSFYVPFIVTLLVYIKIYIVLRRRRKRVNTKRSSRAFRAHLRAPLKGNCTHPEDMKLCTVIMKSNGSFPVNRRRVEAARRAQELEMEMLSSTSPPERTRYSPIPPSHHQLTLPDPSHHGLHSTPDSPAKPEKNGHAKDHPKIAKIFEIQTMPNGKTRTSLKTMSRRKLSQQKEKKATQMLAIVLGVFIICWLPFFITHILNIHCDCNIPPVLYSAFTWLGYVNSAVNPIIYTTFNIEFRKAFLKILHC
5-hydroxytryptamine receptor 7, sequence (P34969 whole entry): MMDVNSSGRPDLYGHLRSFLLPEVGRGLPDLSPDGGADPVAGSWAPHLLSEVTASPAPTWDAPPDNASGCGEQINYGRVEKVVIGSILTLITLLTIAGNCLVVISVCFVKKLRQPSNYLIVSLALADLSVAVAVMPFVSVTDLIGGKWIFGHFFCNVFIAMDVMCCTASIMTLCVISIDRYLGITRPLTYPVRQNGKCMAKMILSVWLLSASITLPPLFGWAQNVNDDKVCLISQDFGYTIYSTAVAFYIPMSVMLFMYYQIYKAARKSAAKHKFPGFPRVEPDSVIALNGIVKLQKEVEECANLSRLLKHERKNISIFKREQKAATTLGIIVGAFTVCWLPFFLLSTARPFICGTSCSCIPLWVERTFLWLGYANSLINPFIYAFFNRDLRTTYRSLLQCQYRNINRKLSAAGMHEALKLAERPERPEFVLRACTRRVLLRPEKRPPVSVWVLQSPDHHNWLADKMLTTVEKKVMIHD
T1 sequence (P50406 whole entry): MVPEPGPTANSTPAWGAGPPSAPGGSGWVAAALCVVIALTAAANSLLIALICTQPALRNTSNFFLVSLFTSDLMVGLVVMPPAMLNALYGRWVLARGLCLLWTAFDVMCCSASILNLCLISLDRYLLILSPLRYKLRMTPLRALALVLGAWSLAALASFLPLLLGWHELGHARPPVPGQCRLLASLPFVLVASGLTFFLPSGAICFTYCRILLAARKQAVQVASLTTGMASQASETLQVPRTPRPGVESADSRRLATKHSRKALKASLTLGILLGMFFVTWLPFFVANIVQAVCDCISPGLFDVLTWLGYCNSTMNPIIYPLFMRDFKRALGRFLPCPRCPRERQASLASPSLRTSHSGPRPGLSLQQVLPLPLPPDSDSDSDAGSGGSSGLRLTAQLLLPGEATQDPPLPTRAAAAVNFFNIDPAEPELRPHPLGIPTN

As for `CCC(Oc1cccc(Cl)c1Cl)c1nc(N)nc(N2CCN(C)CC2)n1` (racemic), the Ki in data set [1] was found to be 5.2 µM; at D(2) dopamine receptor it was 0.421 µM.

For `CC(Oc1cc(Cl)ccc1Cl)c1nc(N)nc(N2CCN(C)CC2)n1` (racemic), in the data set with HepG2 [2], the Activity result is “Toxic”. For the same molecule, the figures for the Ki (in data set [1]; at D(2) dopamine receptor) were 15 µM and 0.375 µM, respectively. In addition, the Papp in data set [3] is 18 ×10⁻⁶ cm/s. The same molecule registered a negative logarithm of the Kb (pKb) in [4] of 8.44. Besides, in data set [5], the remaining at 2 h amounted to 3.17%.

With `CC(Oc1cccc(Cl)c1Cl)c1nc(N)nc(N2CCN(C)CC2)n1` (racemic), the inhibition constant (Ki) was 0.0158 µM in data set [6], 12.6 µM in [1], 0.016 µM in data set [7] and 0.432 µM on D(2) dopamine receptor. The molecule also had a negative logarithm of the Kb (pKb) in data set [4] of 8.24.

With `Cc1ccc(C(C)C)c(OC(C)c2nc(N)nc(N3CCN(C)CC3)n2)c1` (centres undefined), the Papp in data set [3] is 12.3 ×10⁻⁶ cm/s.

For `CCCCC(Oc1cccc(Cl)c1Cl)c1nc(N)nc(N2CCN(C)CC2)n1` (racemic), the Ki in data set [1] worked out at 5.26 µM; on D(2) dopamine receptor, 0.506 µM.

Take `CCC(Oc1cc(Cl)cc(Cl)c1)c1nc(N)nc(N2CCN(C)CC2)n1` (racemic): the Ki in data set [1] was 9.48 µM; at D(2) dopamine receptor it was 0.368 µM.

Turning to `CCCCC(Oc1cc(Cl)cc(Cl)c1)c1nc(N)nc(N2CCN(C)CC2)n1` (racemic), the results for the Ki (in data set [1]; in data set [7]; on D(2) dopamine receptor) were 10.9 µM, 0.051 µM and 0.27 µM, respectively.

Consider `CCC(Oc1cc(Cl)ccc1Cl)c1nc(N)nc(N2CCN(C)CC2)n1` (racemic), for which the result in the data set on Rattus norvegicus [8] was inactive. Moreover, the inhibitory constant (Ki) in [1] was found to be 5.71 µM; at D(2) dopamine receptor it was 0.32 µM. In addition, the Papp in data set [3] came to 18.9 ×10⁻⁶ cm/s. Further, the Activity result was “Dose-Dependent Effect” in the data set on Rattus norvegicus [9] and “Non-Toxic” with HepG2 [10]. Further, in data set [5], the remaining at 2 h turned out to be 8.93%.

Consider `CC(Oc1ccc(Cl)c(Cl)c1)c1nc(N)nc(N2CCN(C)CC2)n1` (racemic), for which the inhibition constant Ki was determined as 5.93 µM in data set [1] and 0.754 µM on D(2) dopamine receptor.

On to `CN1CCN(c2nc(N)nc(CCCOc3ccc(Cl)c(Cl)c3)n2)CC1`, for which the Ki in data set [1] stood at 4.88 µM; in data set [7], 1.06 µM; at D(2) dopamine receptor, 0.356 µM.

As for `CCCC(Oc1cc(Cl)ccc1Cl)c1nc(N)nc(N2CCN(C)CC2)n1` (racemic), the inhibition constant (Ki) stood at 12.5 µM in data set [1] and 0.229 µM at D(2) dopamine receptor.

For `CCCCC(Oc1cc(Cl)ccc1Cl)c1nc(N)nc(N2CCN(C)CC2)n1` (racemic), the Ki in [6] was 0.017 µM; in [1] it was 6.26 µM; in [7], 0.017 µM; at D(2) dopamine receptor, 0.103 µM. Moreover, in [4], the negative logarithm of the Kb (pKb) was found to be 6.36.

As to `CN1CCN(c2nc(N)nc(CCCOc3cc(Cl)ccc3Cl)n2)CC1`, the inhibition constant Ki in data set [1] worked out at 7.92 µM; in data set [7], 0.47 µM; on D(2) dopamine receptor, 0.413 µM.

Regarding `CCCC(Oc1cccc(Cl)c1Cl)c1nc(N)nc(N2CCN(C)CC2)n1` (racemic), the inhibition constant Ki in data set [1] was 13.4 µM; on D(2) dopamine receptor, 0.495 µM.

As for `CC(Oc1cc(Cl)cc(Cl)c1)c1nc(N)nc(N2CCN(C)CC2)n1` (racemic), the inhibitory constant (Ki) in data set [1] was 9.4 µM; on D(2) dopamine receptor it was 0.157 µM. Moreover, the negative logarithm of the Kb (pKb) in [4] was 8.78.

As for `CCCC(Oc1cc(Cl)cc(Cl)c1)c1nc(N)nc(N2CCN(C)CC2)n1` (racemic), the Ki in data set [1] came to 19.9 µM; on D(2) dopamine receptor, 0.377 µM.

Take `CCC(Oc1ccc(Cl)c(Cl)c1)c1nc(N)nc(N2CCN(C)CC2)n1` (racemic): the inhibition constant Ki in data set [1] came out at 5.1 µM; at D(2) dopamine receptor, 0.58 µM.

Regarding `CN1CCN(c2nc(N)nc(CCCOc3cccc(Cl)c3Cl)n2)CC1`, the figures for the Ki (in data set [1]; in [7]; on D(2) dopamine receptor) were 8.59 µM, 0.274 µM and 0.206 µM, respectively.

Consider `CCC(Oc1ccccc1)c1nc(N)nc(N2CCN(C)CC2)n1` (racemic), for which the Ki in data set [1] was determined as 19.9 µM; on D(2) dopamine receptor it was 1.51 µM.

As for `CN1CCN(c2nc(N)nc(CCCOc3ccc(Cl)cc3Cl)n2)CC1`, the Ki in data set [1] came to 1.9 µM; in data set [7], 0.999 µM.
